# From PubChem
# MC4R antag cAMP: blocks human MC4R cAMP signaling. P32245. MC4R-expressing cells, MTII-stimulated cAMP, LANCE TR-FRET. inhibition, % at 6.5 µM. actives 0.48% (n = 360,000);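 active = inhibition above its plate's cutoff, the mean of tested wells on that plate plus 3 SD, cut at about 29% in these data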;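 also: 0% = Melanotan II alone and 100% = Melanotan II plus saturating MCL0020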
# Target sequence (P32245 whole entry, looked up): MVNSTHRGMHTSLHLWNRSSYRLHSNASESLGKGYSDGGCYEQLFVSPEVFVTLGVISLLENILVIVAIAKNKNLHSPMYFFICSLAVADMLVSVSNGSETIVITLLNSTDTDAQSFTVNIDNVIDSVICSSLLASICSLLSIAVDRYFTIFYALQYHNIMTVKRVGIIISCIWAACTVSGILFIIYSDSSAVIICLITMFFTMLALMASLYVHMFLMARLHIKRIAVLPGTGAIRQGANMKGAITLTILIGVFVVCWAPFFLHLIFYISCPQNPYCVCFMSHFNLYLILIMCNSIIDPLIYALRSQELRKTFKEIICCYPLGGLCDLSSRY
#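 Assay system: human MC4R-expressing U2OS cells; reagent: Melanotan II stimulation of cells; dosing: 6.5 µM single dose; timing: compound 30 min, challenge 1 h, detection 1 h; signal: TR-FRET cAMP assay; replicates: one well per compound, no replicates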
# GalR3 antagonist: human GalR3 antagonism. O60755. HEK293 GalR3-CNG cAMP membrane potential fluorescence; galR3 body fused to GalR1 C-terminus. inhibition, % at 3 µM. actives 0.44% (n = 360,000);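 active = inhibition above the screen-wide average plus 3 SD, cut at about 13% in these data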;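 also: forskolin and galanin both at EC90 stimulate the cells; cAMP rise reported by CNG channel membrane potential dye signal; 0% = forskolin plus galanin with DMSO and 100% = forskolin alone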
# Calb FLC: C. albicans growth modulation with fluconazole | C. albicans CaCi-2 + fluconazole, Alamar Blue growth, 48 h | growth inhibition, % (no concentration beside the values) | actives 0.57% (n = 300,000);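 active = growth inhibition above about 58% in most replicates, limit read from the data, passing the limit was not always enough; inconclusive = exactly half the replicates above a set limit; inactive = most replicates below a set limit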;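 also: all wells also contain fluconazole at 8 µg/ml as a sub-toxic cotreatment; 0% = median of DMSO wells and 100% = median of geldanamycin control wells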
# H9c2 TAG inh: reduces triacylglycerol accumulation in H9c2 cells; inhibition, % at 12.5 µM; Nile Red lipid (TAG) fluorescence; cells loaded with 200 µM oleic acid; actives 0.66% (n = 230,000);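 active = pattern-corrected inhibition of lipid staining of at least 50% with the nuclear-stain viability signal not falling by more than 50%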;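 also: 0% = DMSO wells and 100% = triacsin C control wells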
# MC4R barr agon: agonists of human melanocortin 4 receptor (MC4R) beta-arrestin; AID 540308; activation, % at 8.9 µM; P32245; actives 0.98% (n = 360,000); U2OS MC4R beta-arrestin complementation, luminescence; percent of melanotan II response, DMSO zero;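 active = activation above a per-plate cutoff, the mean activation of sample wells on that plate plus 3 SD, cut at about 8% in these data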
# Efflux pump mplx: blocks antifungal efflux pumps in multiplex yeast assay; inhibition, % at 10 µM; S. cerevisiae Candida pump triplex, Nile Red efflux; actives 0.44% (n = 330,000);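 active = plate passing quality check with inhibition over a set limit, or well fluorescence over plate mean plus 4 SD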;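 also: Nile Red retained in pooled yeast measured as flow cytometry median fluorescence; 0% = buffer negative control and 100% = Enniatin B positive control; higher means more Nile Red kept so more efflux inhibition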
# * marks the source's active call; other numbers are inactive results; ? = inconclusive; nt = no result shown; ! = not active in a repeat. Only some compounds are listed: those with a hit (about 2.9% of all), similar ones and a draw of the others.
SMILES,MC4R antag cAMP,GalR3 antagonist,Calb FLC,H9c2 TAG inh,MC4R barr agon,Efflux pump mplx
COc1cc(C(=O)OCc2cc(=O)c(O)co2)ccc1OC(F)F,16,1,102*,nt,0,0
CC1(C(=O)NC2CCCCCC2)CCN1C(=O)C1(c2ccccc2)CC1 (configuration not stated),-1,-6,nt,-2,0,nt
Clc1cccc(Cl)c1CSc1nnc(-c2ccncc2)s1,7,-4,-4,-7,31*,0
O=C(CNC(=O)c1ccc(Br)o1)NNC(=O)c1ccccc1,10,-3,nt,7,0,nt
COC(=O)c1ccc2c(=O)[nH]c(COC(=O)c3[nH]c(C)c(C(C)=O)c3C)nc2c1,24,-2,nt,5,-1,0
COc1ccc(Cl)cc1NC(=O)Cn1nnc(C(=O)NCc2ccc3c(c2)OCO3)c1N,4,-11,-7,nt,8.6*,0
COc1ccc(CNC(=O)c2c(C)oc3c2C(=O)c2ccccc2C3=O)cc1,-5,1,-15,101*,0,0
O=Cc1coc2c(ccc3ccccc32)c1=O,nt,nt,16,nt,nt,1.9*
Cc1c(CCOC(=O)CC23CC4CC(CC(C4)C2)C3)sc[n+]1Cc1ccccc1,2,0,100*,-73,1,1
O=C(NNc1ccc([N+](=O)[O-])cc1)c1ccccc1Cl,1,9,92*,-3,-2,0
COCCCN(C(=O)Cc1coc2cc(C)c(C)cc12)c1c(N)n(Cc2ccccc2)c(=O)[nH]c1=O,2,-2,nt,8,-5,0
CCCCc1c(-c2ccccc2OC)ncn1Cc1cccc(OC)c1,nt,-10,nt,nt,nt,nt
CN1CCN(C2=C(Cl)C(=O)c3ccccc3C2=O)CC1,-6,-5,nt,58*,-3,nt
CCCN1CCCCC(NC(=O)c2c(F)cccc2F)C1=O (configuration not stated),nt,2,nt,nt,nt,nt
CCCCNC(=O)/C(=C\c1ccc([N+](=O)[O-])o1)NC(=O)c1ccccc1,-1,-4,100*,nt,-3,0
Cn1c(SC2=CS(=O)(=O)c3ccccc32)nc2ccccc21,0,1,92*,51,0,0
CC(=O)NC(c1cc(Cl)c2cccnc2c1O)C1CC1 (configuration not stated),12,-2,nt,50*,-2,0
COc1cc(/C=C2/C(=N)N3C=CSC3=NC2=O)ccc1OCCCOc1c(C)cccc1C,2,-9,?,nt,8.4*,1
O=C1c2cccc3c(O)ccc(c23)C(=O)N1Cc1ccccc1,12,-3,100*,-39,1,0
COc1ccc(-c2oc3c(c2-c2cnc(OC)nc2)C(O)CC3)cc1 (configuration not stated),nt,-1,nt,nt,nt,nt
O=c1c2cnn(-c3ccc(F)cc3)c2ncn1Cc1cccnc1,9,-6,-11,-11,0,0
CN(C(=O)c1cccc(NC(=O)Cc2ccc(NC(=O)C3CCCN(C(=O)C4CCC4)C3)cc2)c1)C1CCC1 (configuration not stated),12,-6,nt,2,-3,nt
CCCCOP(=O)(c1ccc(N(C)C)cc1)C(O)c1ccccc1F (configuration not stated),-8,-5,95*,nt,1,0
COc1ccc2c(c1OC)C(=O)N1N=C(c3ccc(O)cc3)CC21 (configuration not stated),-2,0,94*,1,-2,0
O=C(Nc1ccc(F)cc1)C(c1ccncc1)N1CCN(CC(=O)N2CCCC2)CC1 (configuration not stated),nt,2,nt,nt,nt,nt
Cc1nn2c([nH]c(=O)c3ccccc32)c1C=O,4,nt,83*,nt,-2,0
C[C@@]12C(=O)Nc3cc(Cl)ccc3C(=O)N1[C@H]1c3ccccc3OC[C@@H]1[C@@H]2c1ccccc1,-2,nt,nt,3,0,0
Fc1ccc([C@@H]2CCNC[C@H]2COc2ccc3c(c2)OCO3)cc1,-5,-5,-19,52*!,3,0
Cc1[nH]c2ccccc2c1/C=N/Nc1nc2ccccc2[nH]1,-4,-3,-14,64*,-3,0
